PKD1 inh: PKD1 (human) kinase inhibition | Q15139 | PKD1 kinase fluorescence polarization assay | inhibition, % (no concentration beside the values) | 200,000 compounds, 0.056% hits | AID 797; in the data active = inhibition above about 50%
Rad51 HR inh: blocks human Rad51 in homologous recombination | 200,000 compounds, 0.085% hits | inhibition, % at 10 µM | Q06609 | AID 1385 | hRad51 DNA strand exchange, fluorescence dequenching;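 active = inhibition above 40% at the single screening dose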
Target sequence (Q06609 whole entry, looked up): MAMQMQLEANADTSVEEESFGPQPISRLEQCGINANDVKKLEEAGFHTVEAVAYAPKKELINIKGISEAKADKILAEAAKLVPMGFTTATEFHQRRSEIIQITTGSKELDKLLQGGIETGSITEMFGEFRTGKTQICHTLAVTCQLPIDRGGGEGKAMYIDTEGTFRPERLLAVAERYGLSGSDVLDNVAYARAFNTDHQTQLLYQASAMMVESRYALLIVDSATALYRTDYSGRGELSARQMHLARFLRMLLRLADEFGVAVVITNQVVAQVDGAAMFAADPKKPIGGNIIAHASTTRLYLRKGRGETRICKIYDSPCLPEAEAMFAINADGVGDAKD
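System: human Rad51 nucleoprotein filaments preassembled on unlabelled ssDNA. Reagent: labelled 47-mer dsDNA for strand exchange. Schedule: 30-min compound preincubation and 15-min exchange, both room temperature. Measured by: FRET fluorescence dequenching, excitation 485 nm, emission 520 nm. Read-out: Fluorescence-based percent inhibition, control- and blank-normalised. Benchmarks: plate controls and plate blanks.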
KCC2 mod: KCC2 (human) Cl- transport modulation. KCC2 cells, thallium flux FluoZin-2 fluorescence. B-score of Tl+ flux slope (higher = more flux/activation; lower = inhibition) at 10 µM. 190,000 compounds, 2.2% hits;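 active = thallium flux slope and its plate-corrected score both differing from the plate sample mean at a set confidence after two filtering rounds, in either direction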;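 also: slope of fluorescence scaled to starting intensity during 10 to 20 s after thallium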
ROMK primary: human ROMK K+ channel modulation, primary screen; AID 1918; Tet-inducible ROMK, thallium flux fluorescence; actives lie on both sides; B-score at 10 µM; 130,000 compounds, 2% hits;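 active = signal ratio slope over the read window, or its plate-corrected B-score, at least 3 SD from the plate mean, either direction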;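 also: B-score of the F/F0 ratio slope over 7 to 12 s after thallium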
A number is an active result; . = inactive; / = no result given. Sampled rows, rich in hits. Any-hit rate of the full collection: about 3%.

SMILES | PKD1 inh | Rad51 HR inh | KCC2 mod | ROMK primary
Oc1[nH]c2ccccc2c1N=Nc1nc2ccccc2s1 | . | / | 6 | .
CC(C)N(Cc1ccccc1)C(=S)NC(=O)C1(C)CC1(Cl)Cl (stereo not drawn) | . | . | 84.6 | 5.06
COCCn1c(SCC(=O)Nc2cccc(S(N)(=O)=O)c2)nc2cc(Cl)ccc2c1=O | . | . | . | .
Cc1cccc(NC(=S)NNC(=O)c2csc(C(C)C)c2)c1 | . | . | 15.9 | .
O=C(Nc1ccccc1C(F)(F)F)c1c(F)cccc1Cl | . | . | . | .
O=C(CNC(=O)/C(=C\c1ccccc1)NC(=O)c1ccc(Br)cc1)OCc1ccccc1 | . | . | -5.6 | /
O=c1c2cc(Cl)ccc2[nH]c(=S)n1Cc1ccco1 | . | . | 20 | /
CCCCNC(=S)NNC(=O)C12CC3CC(CC(C3)C1)C2 | . | 106 | . | .
N#Cc1c2ccc(O)cc2n2ccccc12 | . | . | -4.22 | -4.72
CCOC(=O)c1cc(-c2ccc(F)cc2)n(CC(=O)NCc2cccnc2)c1C | . | . | . | .
Cc1ccc(C)c(S(=O)(=O)N2CCN(CC(=O)Nc3ccc4c(c3)CCC4)CC2)c1 | . | / | . | .
Cc1ccc(C(=O)c2cc([N+](=O)[O-])ccc2N2CCOCC2)cc1 | . | / | . | /
Cc1sc2nc(SCc3ccc(C(=O)O)cc3)n(Cc3ccco3)c(=O)c2c1C | / | / | . | /
CCc1ccc(/C=c2\s/c(=C\C(=O)C(C)(C)C)[nH]c2=O)cc1 | . | . | 7 | .
Cc1cc(=O)oc2c1ccc1oc(/C(=N/O)c3ccccc3)c(C)c12 | . | . | . | /
COc1ccccc1NC(=O)C1=C(C)NC(SCC(=O)Nc2ccc(C(=O)O)cc2)=C(C#N)C1c1cccs1 (stereo not drawn) | / | . | . | /
COc1ccc(C(=O)NCC(=O)OCC(=O)N2N=C(c3ccc(Cl)cc3)CC2c2ccco2)cc1OC (stereo not drawn) | . | . | . | .
Cn1c(SCC(=O)c2cc3ccccc3o2)nnc1-c1ccccc1 | . | . | -7.2 | /
Oc1ccc(-c2nc3ccc4ccccc4c3c3c2CCC3)cc1O | . | . | . | /
CCOC(=O)c1sc(CS(=O)(=O)c2ccc(Cl)cc2)nc1C | / | / | . | .
O=c1c2cc(Cl)ccc2[nH]c(=S)n1Cc1cccs1 | . | . | 19 | .
CCc1cc(C(=O)NNC(=S)Nc2cccc(C)c2)cs1 | . | . | 9.33 | /
O=C1S/C(=C\c2ccc(O)c([N+](=O)[O-])c2)C(=O)N1c1ccccc1Cl | . | / | -3.46 | -3.56
Cc1cc(C(=O)N/N=C2\CC(=O)c3ccccc32)c(C)n1-c1ccccc1 | . | . | . | .
COc1ccccc1N(C)S(=O)(=O)c1ccc(C(=O)OCC(=O)c2c[nH]c3ccccc23)cc1 | . | . | . | /
SMILES | PKD1 inh | Rad51 HR inh | KCC2 mod | ROMK primary
S=c1nc[nH]c2c1sc1nc(-c3ccccc3)c3c(c12)CCCC3 | . | . | 19.6 | /
S=c1[nH]c(-c2ccccc2)cn1/N=C/c1cccnc1 | / | . | . | .
Cc1ccc(C(=O)NCCc2ccc(F)cc2)s1 | . | . | . | .
CC1=NN(c2ccccc2)C(=O)/C1=C\c1ccc(Br)s1 | . | . | . | .
CC(=O)c1cccc(NC(=O)CSc2ccc(-c3ccc4c(c3)OCO4)nn2)c1 | . | . | . | /
Cc1ccc(N/C(N)=N/c2nc(CSc3ccc(C)cc3)cc(=O)[nH]2)cc1 | . | / | . | .
CC(NC(=O)Nc1nnc(C(F)(F)F)s1)(C(F)(F)F)C(F)(F)F | . | . | / | -3.47
Cc1nnc(SCc2nnc(-c3cccs3)o2)n1Cc1ccccc1 | . | . | . | .
O=C(Nc1cccc(S(=O)(=O)N2CCCC2)c1)c1ccc2c(c1)OCO2 | . | . | . | /
COc1ccc(C(=O)N2C(=S)NC(=O)/C2=C\c2ccc(C)cc2)cc1 | . | . | 7.91 | .
O=C(N/C(=C\c1cccc([N+](=O)[O-])c1)C(=O)N(CCO)CCO)c1ccco1 | . | . | / | .
Cc1c(-n2cc(C(=O)c3cc(Cl)ccc3O)cc(C#N)c2=O)c(=O)n(-c2ccccc2)n1C | . | . | . | /
O=S(=O)(CCN1C=CC(C(F)(F)F)=NCC1)c1ccc(Cl)cc1Cl | / | . | . | /
O=C(O)/C=C/c1cn(Cc2ccccc2)nc1-c1cccnc1 | / | 45.5 | . | /
Cc1cccc(N=C2NC(=O)/C(=C/C=C/c3ccco3)S2)c1C | . | . | 4.35 | /
O=C(O)C1CCN(c2nc(-c3ccccc3)nc3c2oc2ccccc23)CC1 | . | . | -2.85 | .
O=C1C2CCCN2C(=O)N1CCCCN1CCN(CCO)CC1 (stereo not drawn) | . | / | . | .
CCOC(=O)Cc1csc(NC(=O)c2ccc(OC)c(OC)c2)n1 | . | . | . | /
Cn1c(O)c(N=NC(=O)C2COc3ccccc3O2)c2ccccc21 (stereo not drawn) | / | . | . | .
CCOc1ccc(NC(=O)c2ccc(F)cc2F)cc1 | / | . | / | /
COC(=O)c1ccccc1NC(=O)CSc1nnc(-c2cccnc2)n1N | . | 44.1 | . | .
CCN(CC)C(=S)NC(=O)c1cccnc1 | . | . | . | .
CCOCCCNC(=O)C(NC(=O)Cc1cccs1)c1ccc(OC)cc1 (stereo not drawn) | . | . | . | .
O=C(CSc1nnc(Cc2ccccc2)o1)N1CCc2ccccc21 | . | 85.3 | . | .
C=CCNC(=S)Nc1sc2c(c1C(=O)OCC)CC(C)(CC)OC2 (stereo not drawn) | . | . | 22.1 | /
SMILES | PKD1 inh | Rad51 HR inh | KCC2 mod | ROMK primary
Cc1ccccc1/C=c1\s/c(=C\C(=O)C(C)(C)C)[nH]c1=O | . | . | 10 | .
Cc1cc(N=Nc2ccc(C)c(N=Nc3cc(C)c(N)cc3N)c2)c(N)cc1N | / | . | . | /
C#CC1CCCCC1NC(=O)Nc1cnccc1C(F)(F)F (stereo not drawn) | / | . | . | /
Cc1[nH]n(-c2cccc3ccccc23)c(=O)c1/C=N/c1sc2c(c1C#N)CCC2 | . | . | 26.2 | .
S=c1[nH]nc(-c2cc3c(s2)-c2ccccc2CC3)o1 | . | . | 94.8 | /
CCNC(=O)[C@@H]1CCCN1C(=O)[C@H](CCCN=C(N)N)NC(=O)[C@H](CC(C)C)NC(=O)[C@@H](CC(C)C)NC(=O)[C@H](Cc1ccc(O)cc1)NC(=O)[C@H](CO)NC(=O)[C@H](Cc1c[nH]c2ccccc12)NC(=O)[C@H](Cc1cnc[nH]1)NC(=O)[C@@H]1CCC(=O)N1 | / | . | / | /
O=C(NC(=S)N1CCCc2ccccc21)c1ccc(Br)cc1 | . | . | 71.8 | /
Cc1ccc2[nH]c(O)c(N=Nc3nc4ccccc4s3)c2c1 | / | / | 40 | /
CN1CCN(C(=S)NC(=O)/C=C/c2ccccc2)CC1 | . | / | . | .
Cc1cccc(CN2CCN(C(=O)c3ccccc3F)CC2)c1 | . | . | . | 6.17
O=C(O)c1cccc(N/N=C/c2ccc(F)c(F)c2)c1 | . | . | . | .
C=CCSC1=C(C#N)C(c2ccc(OCC)cc2)CC(=O)N1 (stereo not drawn) | . | . | . | /
Cc1ccc(C(=O)NC(=S)Nc2ccc(CN3CCCCC3)cc2)c(C)c1 | . | . | . | .
Cc1cc(C)c2nc(N3CCC(C(=O)NCCCN4CC(C)CC(C)C4)CC3)sc2c1 (stereo not drawn) | . | . | . | -2.54
O=C(NNc1c(Cl)cc(Cl)cc1Cl)C1CCC1 | . | . | . | /

Compound activity as filed in PubChem.
